A selection: hits, their analogues and other compounds. The true share with any hit is near 4.8%.
NLRP3 yeast inh = NALP3 inflammasome inhibitors in reconstituted yeast, primary screen, luminescence, uHTS; Yeast reconstituted NLRP3/ASC/caspase-1, beta-gal luminescence, 24 h; inhibition, % at 10 µM; 330,000 tested, 0.39% active;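 active = inhibition of 50% or more; inactive = inhibition below 50%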
NALP1 inh = NALP1 inflammasome inhibitors in reconstituted yeast, colorimetric, S. cerevisiae, triplicate retest; 280,000 tested, 0.61% active; inhibition, % at 10 µM; S. cerevisiae NALP1/ASC/caspase-1 growth, X-gal OD620, 72 h; in the data active = inhibition mostly above about 24%, no sharp cut-off; inactive = mostly below about 32%
ALR inh = inhibitors of human ALR sulfhydryl oxidase, primary screen, biochemical, H2O2 detection, HRP-luminol luminescence, single point. FAD-linked sulfhydryl oxidase ALR (Homo sapiens), P55789. purified ALR, DTT oxidation. inhibition, % (concentration not given with the values). 290,000 tested, 3.8% active. AID 485317, 2010;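 active = mean replicate inhibition above about 79%, with every replicate also reaching it, limit read from the data; inconclusive = only one of the two criteria met; inactive = mean below limit and not every replicate reaching it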
Target sequence (P55789 whole entry, looked up): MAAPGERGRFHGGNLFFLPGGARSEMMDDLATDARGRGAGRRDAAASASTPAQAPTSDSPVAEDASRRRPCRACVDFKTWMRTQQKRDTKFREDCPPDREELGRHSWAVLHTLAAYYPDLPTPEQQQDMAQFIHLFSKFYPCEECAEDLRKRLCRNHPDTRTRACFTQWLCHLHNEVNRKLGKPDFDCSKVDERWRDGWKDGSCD
ATG4B inh = ATG4B protease inhibitors, primary screen, biochemical, fluorescence, uHTS; Cysteine protease ATG4B (Homo sapiens), Q9Y4P1; ATG4B cleavage of LC3-PLA2, NBD-HPC fluorescence, 1 h; AID 504462, 2011; inhibition, % at 8.33 µM; 340,000 tested, 0.51% active; in the data active = inhibition above about 40%
Target sequence (Q9Y4P1 whole entry, looked up): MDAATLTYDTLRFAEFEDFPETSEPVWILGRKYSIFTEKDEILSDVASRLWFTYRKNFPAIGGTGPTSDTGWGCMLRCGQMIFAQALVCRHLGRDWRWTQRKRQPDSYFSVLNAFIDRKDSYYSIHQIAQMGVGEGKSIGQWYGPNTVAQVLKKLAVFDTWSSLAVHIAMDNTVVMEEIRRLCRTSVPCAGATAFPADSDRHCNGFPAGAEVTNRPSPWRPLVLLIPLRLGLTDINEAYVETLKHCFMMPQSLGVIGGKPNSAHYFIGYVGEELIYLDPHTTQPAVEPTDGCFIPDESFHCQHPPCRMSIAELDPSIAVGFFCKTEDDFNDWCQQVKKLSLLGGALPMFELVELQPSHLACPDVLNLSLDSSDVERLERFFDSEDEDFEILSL
UCH37 DUB inh = inhibitors of human UCH37 deubiquitinase, primary screen, biochemical, Ub-AMC cleavage, fluorescence. Ubiquitin carboxyl-terminal hydrolase isozyme L5 (Homo sapiens), Q9Y5K5. purified proteasome/UCH37. inhibition, % (no concentration beside the values). 330,000 tested, 0.33% active. AID 588478, 2011;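 active = mean inhibition over replicate wells above about 20%, limit read from the data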
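Schedule: 30 min plus 25 min, room temperature / Material: human UCH37 within purified proteasomes / Technique: AMC fluorescence intensity at 355/460 nm / Buffer or medium: pH 7.4 Tris-HCl (50 mM) with ovalbumin, ATP-MgCl2, DTT / Controls: wells without proteasome as full block, compound-free enzyme plus substrate as uninhibited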
Calb FLC = C. albicans growth inhibition with fluconazole, primary screen, CaCi-2 strain, Alamar Blue fluorescence. C. albicans CaCi-2 + fluconazole, 48 h. growth inhibition, % (concentration not given with the values). 300,000 tested, 0.57% active;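 active = growth inhibition above about 58% in most replicates, limit read from the data, passing the limit was not always enough; inconclusive = exactly half the replicates above a set limit; inactive = most replicates below a set limit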;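 also: all wells also contain fluconazole at 8 µg/ml as a sub-toxic cotreatment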
Numbers stand for hits; n = inactive; u = inconclusive; x = no result given.

SMILES	NLRP3 yeast inh	NALP1 inh	ALR inh	ATG4B inh	UCH37 DUB inh	Calb FLC
C=CCn1c(-c2sccc2C)n[nH]c1=S	n	n	94.8	n	n	n
CC(CC(=O)Nc1ccccc1C)=NNC(=O)Cc1csc(N)n1	x	x	x	x	n	x
O=C(O)c1cc(O)ccc1NC(=O)C(c1ccccc1)c1ccccc1	n	n	95	n	n	n
O=c1c(C=NOCc2ccc(Cl)cc2Cl)c[nH]n1-c1cccc(Cl)n1	x	x	x	x	n	x
O=C(CC1CCCCC1)Nc1ccccc1-c1ccccc1	n	n	n	n	n	n
CC(C)(C)c1n[nH]c(=S)n(N=Cc2cccs2)c1=O	x	x	x	x	n	x
CCn1c(=O)n(CC)c2cc(N3CCCC3)c(NC(=O)c3c(F)cccc3F)cc21	n	n	99	n	n	n
CCOc1ccc(Nc2nc3ccccc3n3nnnc23)cc1	n	42	x	n	n	n
CC(C)Cn1c(SCc2nnc(-c3cccs3)o2)nc(O)cc1=O	n	n	98	n	n	n
CC(=O)c1c(C(C)=O)c(C)n(Cc2ccccc2)c1C	n	n	n	n	n	n
CCOC(=O)C1=C(C)NC(=O)C1CC(=O)Nc1ccccc1 (centres undefined)	n	n	96	x	x	n
CN(C)c1ccc(-c2nc3cnccn3c2Nc2ccc3c(c2)OCCO3)cc1	n	x	98	n	n	n
Cc1ccc(S(=O)c2snnc2C)cc1 (centres undefined)	n	n	x	n	n	n
O=C(CN1CCN(Cc2ccccc2Cl)CC1)NN=Cc1cccs1	x	x	x	x	n	x
Cc1ccc(NC(=O)CCC(=O)c2cccs2)cc1	n	n	n	n	n	n
O=C(NC(=S)Nc1ccc(N2CCN(C(=O)c3ccccc3)CC2)cc1)c1cccs1	n	n	n	n	x	n
Cc1cc(NC(=O)CSc2nc(C)c(C)n2CC(C)C)no1	n	x	93	n	n	x
c1ccc(NCC2OCc3ccccc3CO2)cc1	n	n	98	n	n	n
COc1cccc(NC(=O)CSc2nc3c(c(=O)n2C)SC(C)C3)c1 (centres undefined)	n	n	99	n	n	n
Cc1cc(C)c2nc(C)cc(N/N=C/c3ccc(O)cc3)c2c1	n	n	99	n	x	n
CC(=O)NC1CCCN(O)C(=O)/C=C(\C)CCOC(=O)C(NC(C)=O)CCCN(O)C(=O)/C=C(\C)CCOC(=O)C(NC(C)=O)CCCN(O)C(=O)/C=C(\C)CCOC1=O (centres undefined)	n	n	n	n	x	85.8
O=C(CSC1=Nc2ccccc2C2CC=NN12)NCc1ccco1 (centres undefined)	n	x	99	n	n	x
Cc1nnc(SCc2ccccc2)[nH]c1=O	n	n	n	n	n	n
CC(C)c1ccc(S(=O)(=O)N2CCN(CC(=O)c3ccc(O)c(O)c3)CC2)cc1	n	n	99.1	x	x	n
COc1ccc(C(=O)Oc2ccc(C=NNC(=O)c3cccnc3)cc2OC)cc1	x	x	x	x	n	x
SMILES	NLRP3 yeast inh	NALP1 inh	ALR inh	ATG4B inh	UCH37 DUB inh	Calb FLC
Oc1oc(-c2ccco2)nc1C=Nc1cccc(Cl)c1	n	n	96.0	n	n	n
COc1ccc(/C=C(\C#N)C(=O)NCc2ccccc2)cc1O	n	n	x	n	n	n
COc1cc(-c2cc(C(=O)O)c3c(OC)c(OC)c(OC)cc3n2)ccc1O	n	n	97.8	n	n	u
COc1cc(OC)cc(C(=O)NNc2nc3cc4c(cc3s2)OCO4)c1	n	n	u	n	n	n
COc1cccc(C=Nc2ccc3c(c2)OCCO3)c1O	n	n	87	n	n	n
COc1ccc(OC)c(C=NNC(=O)CCc2ccc(O)c(O)c2)c1	x	x	x	x	n	x
CCc1[nH]nc(C(=O)NN=Cc2ccncc2)c1C	x	x	x	x	n	x
C=CC[N+](C)(C)CCCNC(=O)C=NO	x	x	x	x	n	x
Cc1csc(C(C#N)=NO)n1	x	x	x	x	n	x
CCCOc1ccc(C(=O)NNC(=S)NC(=O)c2ccccc2)cc1	n	n	n	n	x	n
COc1cc(C(=O)C(=O)c2ccc(OC)c(OC)c2)ccc1O	x	x	x	n	n	x
Nc1c(C(=O)Nc2ccc3c(c2)OCCO3)nnn1Cc1ccc(Br)cc1	n	x	n	n	n	n
Cc1ccc(NC(=O)CSCc2cc(=O)n3nc(C4CC4)sc3n2)cc1	n	n	98.9	n	n	n
CCCCC[C@H]1CN(C2CCCCC2)C(=O)[C@@H]1CC(=O)NCc1ccccc1	n	n	n	n	32.4	n
ON=C1C2C3C(Br)C4C5CC(C1C53)C24 (centres undefined)	x	x	x	x	n	x
CCOc1cc(/C=C/c2cc(C(=O)O)c3ccccc3n2)ccc1OC	n	n	n	n	n	u
CCOc1ccc(CSC(=N)N)cc1[N+](=O)[O-]	n	n	98.0	n	n	n
Fc1ccc(Nc2nc(N3CCOCC3)c3ccccc3n2)cc1	n	n	93	n	n	n
CC1=CCCC2C(C=C(C)CC1)OC(=O)C2CN1CCCCC1 (centres undefined)	x	x	x	x	n	x
Oc1ccc(/C=N/NC(=S)NCC2CCCO2)cc1 (centres undefined)	n	n	98	n	x	n
CC(=O)c1c(-c2ccccc2)[nH]c2ccccc12	n	n	n	n	n	n
Cc1oc(N=Cc2ccc3c(c2)OCO3)c(C#N)c1C	x	x	x	x	n	x
Cc1ccc(NC(=O)CSc2nc(=O)n(CCCN3CCOCC3)c3c2CCCC3)c(C)c1	n	x	n	n	n	n
CN(C)/N=C/c1ccc(/C=N/NC(N)=S)o1	n	n	98.9	n	x	n
Oc1ccc(N2CCN(C(c3cccnc3)c3nnnn3Cc3ccccc3)CC2)cc1 (centres undefined)	n	n	99	n	n	n
SMILES	NLRP3 yeast inh	NALP1 inh	ALR inh	ATG4B inh	UCH37 DUB inh	Calb FLC
O=C(CSS(=O)(=O)O)N1CCN(C(=O)c2ccoc2)CC1	n	n	98	n	n	n
COc1ccc(C=c2sc3nc(-c4ccccc4)c(-c4ccccc4)n3c2=O)cc1OC	x	x	x	x	n	x
Cc1cccc(C)c1-n1c(C)cc(C=NNC(=O)c2ccncc2)c1C	x	x	x	x	n	x
Cc1ccc(-c2nc3cnccn3c2Nc2ccc3c(c2)OCCO3)o1	n	n	99	n	n	n
Nc1ccc(O)c(-c2nc3ccccc3s2)c1	n	n	n	n	n	n
O=C(NN=Cc1ccc([N+](=O)[O-])cc1)c1cc(C2CC2)nc2ccccc12	x	x	x	x	n	x
CCOC(=O)c1ccc(NC(=S)N2CCN(c3ccc(N4CCOCC4)nn3)CC2)cc1	n	n	n	n	n	n
